Assay results published in ChEMBL document CHEMBL1138520, “Molecular and conformational determinants of pituitary adenylate cyclase-activating polypeptide (PACAP) for activation of the PAC1 receptor” (J Med Chem, 2009).
Where a SMILES comes first, the peptide text is derived from it.

Key:
[1] = biological target: T1, Pituitary adenylate cyclase-activating polypeptide type I receptor (Homo sapiens, UniProt P41586); test: Agonist activity at human recombinant PAC1 receptor expressed in CHO cells assessed as PACAP38-induced calcium mobilization by FLIPR assay; assay type: functional, cell-based
Procedure, shortened: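 CHO cells stably expressing recombinant human PAC1, plated 24 h before assay, loaded with fluo-4 AM for 60 min at 37 °C in the dark, then rinsed into HBSS for 15 min at 37 °C. EC50 and efficacy came from nonlinear regression; 4-10 independent assays in duplicate.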
Target sequence in this assay (P41586 whole entry): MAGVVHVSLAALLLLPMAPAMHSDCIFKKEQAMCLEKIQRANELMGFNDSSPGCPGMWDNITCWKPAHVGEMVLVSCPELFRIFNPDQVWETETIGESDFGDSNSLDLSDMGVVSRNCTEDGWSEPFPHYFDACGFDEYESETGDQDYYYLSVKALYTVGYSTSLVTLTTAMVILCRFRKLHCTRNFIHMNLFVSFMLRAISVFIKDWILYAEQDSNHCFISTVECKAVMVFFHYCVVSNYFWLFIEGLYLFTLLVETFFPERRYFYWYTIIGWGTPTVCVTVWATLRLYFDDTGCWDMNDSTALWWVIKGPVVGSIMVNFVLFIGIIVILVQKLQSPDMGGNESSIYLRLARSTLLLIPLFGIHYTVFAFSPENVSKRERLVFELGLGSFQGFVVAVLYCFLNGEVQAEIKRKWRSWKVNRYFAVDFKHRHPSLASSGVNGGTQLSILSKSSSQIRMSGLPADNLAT

[2] = biological target: T1, Pituitary adenylate cyclase-activating polypeptide type I receptor; test: Displacement of [125I]Ac-PACAP27 from human recombinant PAC1 receptor expressed in CHO cells by gamma- counter; assay type: cell-based
Target sequence in this assay (P41586 whole entry): as above

[3] = biological target: T1, Pituitary adenylate cyclase-activating polypeptide type I receptor; test: Agonist activity at human recombinant PAC1 receptor expressed in CHO cells assessed as PACAP38-induced calcium mobilization by FLIPR assay relative to PACAP38; assay type: functional, cell-based
Procedure, shortened: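 CHO cells stably expressing recombinant human PAC1, plated 24 h before assay, loaded with fluo-4 AM for 60 min at 37 °C in the dark, then rinsed into HBSS for 15 min at 37 °C. Peptide was added 18 s into a 150 s read (ex 480/em 525 nm), at final concentrations of 1 × 10-12 to 1 × 10^-5 M. Response was normalised to 1 × 10^-5 M PACAP38 on each plate. EC50 and efficacy came from nonlinear regression; 4-10 independent assays in duplicate.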
Target sequence in this assay (P41586 21-468 limits assumed): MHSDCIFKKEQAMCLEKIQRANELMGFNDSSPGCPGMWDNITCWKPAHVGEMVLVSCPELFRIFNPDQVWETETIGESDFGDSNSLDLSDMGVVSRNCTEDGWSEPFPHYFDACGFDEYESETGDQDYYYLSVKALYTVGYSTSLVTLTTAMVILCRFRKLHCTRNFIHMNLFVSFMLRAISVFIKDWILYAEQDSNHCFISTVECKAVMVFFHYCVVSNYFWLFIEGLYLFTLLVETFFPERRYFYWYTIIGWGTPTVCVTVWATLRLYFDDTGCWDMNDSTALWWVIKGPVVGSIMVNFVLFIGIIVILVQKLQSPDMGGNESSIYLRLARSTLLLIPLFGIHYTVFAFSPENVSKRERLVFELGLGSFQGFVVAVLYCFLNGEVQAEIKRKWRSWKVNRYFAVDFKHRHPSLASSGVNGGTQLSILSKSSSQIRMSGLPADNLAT

SMILES | EC50 [1] | IC50 [2] | Emax [3]
CC[C@H](C)[C@H](NC(=O)CNC(=O)[C@H](CC(=O)O)NC(=O)[C@@H](CO)NC(=O)[C@@H](N)Cc1cnc[nH]1)C(=O)N[C@@H](Cc1ccccc1)C(=O)N[C@H](C(=O)N[C@@H](CC(=O)O)C(=O)N[C@@H](CO)C(=O)N[C@@H](Cc1ccc(O)cc1)C(=O)N[C@@H](CO)C(=O)N[C@@H](CCCNC(=N)N)C(=O)N[C@@H](Cc1ccc(O)cc1)C(=O)N[C@@H](CCCNC(=N)N)C(=O)N[C@@H](CCCCN)C(=O)N[C@@H](CCC(N)=O)C(=O)N[C@@H](CCSC)C(=O)N[C@@H](C)C(=O)N[C@H](C(=O)N[C@@H](CCCCN)C(=O)N[C@@H](CCCCN)C(=O)N[C@@H](Cc1ccc(O)cc1)C(=O)N[C@@H](CC(C)C)C(=O)N[C@@H](C)C(=O)N[C@@H](C)C(=O)N[C@H](C(=O)N[C@@H](CC(C)C)C(=O)NCC(=O)N[C@@H](CCCCN)C(=O)N[C@@H](CCCNC(=N)N)C(=O)N[C@@H](Cc1ccc(O)cc1)C(=O)N[C@@H](CCCCN)C(=O)N[C@@H](CCC(N)=O)C(=O)N[C@@H](CCCNC(=N)N)C(=O)N[C@H](C(=O)N[C@@H](CCCCN)C(=O)N[C@@H](CC(N)=O)C(=O)N[C@@H](CCCCN)C(N)=O)C(C)C)C(C)C)C(C)C)[C@@H](C)O | 4.1 nM | 6.6 nM | 90.5%
CC[C@H](C)[C@H](NC(=O)CNC(=O)[C@@H](CC(=O)O)NC(=O)[C@H](CO)NC(=O)[C@@H](N)Cc1cnc[nH]1)C(=O)N[C@@H](Cc1ccccc1)C(=O)N[C@H](C(=O)N[C@@H](CC(=O)O)C(=O)N[C@@H](CO)C(=O)N[C@@H](Cc1ccc(O)cc1)C(=O)N[C@@H](CO)C(=O)N[C@@H](CCCNC(=N)N)C(=O)N[C@@H](Cc1ccc(O)cc1)C(=O)N[C@@H](CCCNC(=N)N)C(=O)N[C@@H](CCCCN)C(=O)N[C@@H](CCC(N)=O)C(=O)N[C@@H](CCSC)C(=O)N[C@@H](C)C(=O)N[C@H](C(=O)N[C@@H](CCCCN)C(=O)N[C@@H](CCCCN)C(=O)N[C@@H](Cc1ccc(O)cc1)C(=O)N[C@@H](CC(C)C)C(=O)N[C@@H](C)C(=O)N[C@@H](C)C(=O)N[C@H](C(=O)N[C@@H](CC(C)C)C(=O)NCC(=O)N[C@@H](CCCCN)C(=O)N[C@@H](CCCNC(=N)N)C(=O)N[C@@H](Cc1ccc(O)cc1)C(=O)N[C@@H](CCCCN)C(=O)N[C@@H](CCC(N)=O)C(=O)N[C@@H](CCCNC(=N)N)C(=O)N[C@H](C(=O)N[C@@H](CCCCN)C(=O)N[C@@H](CC(N)=O)C(=O)N[C@@H](CCCCN)C(N)=O)C(C)C)C(C)C)C(C)C)[C@@H](C)O | 7.6 nM | 7.2 nM | 98.6%
CC[C@H](C)[C@H](NC(=O)CNC(=O)[C@H](C)NC(=O)[C@H](CO)NC(=O)[C@@H](N)Cc1cnc[nH]1)C(=O)N[C@@H](Cc1ccccc1)C(=O)N[C@H](C(=O)N[C@@H](CC(=O)O)C(=O)N[C@@H](CO)C(=O)N[C@@H](Cc1ccc(O)cc1)C(=O)N[C@@H](CO)C(=O)N[C@@H](CCCNC(=N)N)C(=O)N[C@@H](Cc1ccc(O)cc1)C(=O)N[C@@H](CCCNC(=N)N)C(=O)N[C@@H](CCCCN)C(=O)N[C@@H](CCC(N)=O)C(=O)N[C@@H](CCSC)C(=O)N[C@@H](C)C(=O)N[C@H](C(=O)N[C@@H](CCCCN)C(=O)N[C@@H](CCCCN)C(=O)N[C@@H](Cc1ccc(O)cc1)C(=O)N[C@@H](CC(C)C)C(=O)N[C@@H](C)C(=O)N[C@@H](C)C(=O)N[C@H](C(=O)N[C@@H](CC(C)C)C(=O)NCC(=O)N[C@@H](CCCCN)C(=O)N[C@@H](CCCNC(=N)N)C(=O)N[C@@H](Cc1ccc(O)cc1)C(=O)N[C@@H](CCCCN)C(=O)N[C@@H](CCC(N)=O)C(=O)N[C@@H](CCCNC(=N)N)C(=O)N[C@H](C(=O)N[C@@H](CCCCN)C(=O)N[C@@H](CC(N)=O)C(=O)N[C@@H](CCCCN)C(N)=O)C(C)C)C(C)C)C(C)C)[C@@H](C)O (H-HSAGIFTDSYSRYRKQMAVKKYLAAVLGKRYKQRVKNK-NH2) | 10000 nM | 97.2 nM | 64.1%
CC[C@H](C)[C@H](NC(=O)CNC(=O)[C@H](CC(=O)O)NC(=O)[C@H](CO)NC(=O)[C@@H](N)Cc1cnc[nH]1)C(=O)N[C@@H](Cc1ccccc1)C(=O)N[C@@H](C)C(=O)N[C@@H](CC(=O)O)C(=O)N[C@@H](CO)C(=O)N[C@@H](Cc1ccc(O)cc1)C(=O)N[C@@H](CO)C(=O)N[C@@H](CCCNC(=N)N)C(=O)N[C@@H](Cc1ccc(O)cc1)C(=O)N[C@@H](CCCNC(=N)N)C(=O)N[C@@H](CCCCN)C(=O)N[C@@H](CCC(N)=O)C(=O)N[C@@H](CCSC)C(=O)N[C@@H](C)C(=O)N[C@H](C(=O)N[C@@H](CCCCN)C(=O)N[C@@H](CCCCN)C(=O)N[C@@H](Cc1ccc(O)cc1)C(=O)N[C@@H](CC(C)C)C(=O)N[C@@H](C)C(=O)N[C@@H](C)C(=O)N[C@H](C(=O)N[C@@H](CC(C)C)C(=O)NCC(=O)N[C@@H](CCCCN)C(=O)N[C@@H](CCCNC(=N)N)C(=O)N[C@@H](Cc1ccc(O)cc1)C(=O)N[C@@H](CCCCN)C(=O)N[C@@H](CCC(N)=O)C(=O)N[C@@H](CCCNC(=N)N)C(=O)N[C@H](C(=O)N[C@@H](CCCCN)C(=O)N[C@@H](CC(N)=O)C(=O)N[C@@H](CCCCN)C(N)=O)C(C)C)C(C)C)C(C)C (H-HSDGIFADSYSRYRKQMAVKKYLAAVLGKRYKQRVKNK-NH2) | 0.8 nM | 4 nM | 101%
CC[C@H](C)[C@H](NC(=O)[C@H](C)NC(=O)[C@H](CC(=O)O)NC(=O)[C@H](CO)NC(=O)[C@@H](N)Cc1cnc[nH]1)C(=O)N[C@@H](Cc1ccccc1)C(=O)N[C@H](C(=O)N[C@@H](CC(=O)O)C(=O)N[C@@H](CO)C(=O)N[C@@H](Cc1ccc(O)cc1)C(=O)N[C@@H](CO)C(=O)N[C@@H](CCCNC(=N)N)C(=O)N[C@@H](Cc1ccc(O)cc1)C(=O)N[C@@H](CCCNC(=N)N)C(=O)N[C@@H](CCCCN)C(=O)N[C@@H](CCC(N)=O)C(=O)N[C@@H](CCSC)C(=O)N[C@@H](C)C(=O)N[C@H](C(=O)N[C@@H](CCCCN)C(=O)N[C@@H](CCCCN)C(=O)N[C@@H](Cc1ccc(O)cc1)C(=O)N[C@@H](CC(C)C)C(=O)N[C@@H](C)C(=O)N[C@@H](C)C(=O)N[C@H](C(=O)N[C@@H](CC(C)C)C(=O)NCC(=O)N[C@@H](CCCCN)C(=O)N[C@@H](CCCNC(=N)N)C(=O)N[C@@H](Cc1ccc(O)cc1)C(=O)N[C@@H](CCCCN)C(=O)N[C@@H](CCC(N)=O)C(=O)N[C@@H](CCCNC(=N)N)C(=O)N[C@H](C(=O)N[C@@H](CCCCN)C(=O)N[C@@H](CC(N)=O)C(=O)N[C@@H](CCCCN)C(N)=O)C(C)C)C(C)C)C(C)C)[C@@H](C)O (H-HSDAIFTDSYSRYRKQMAVKKYLAAVLGKRYKQRVKNK-NH2) | 7.4 nM | 9.84 nM | 90.2%

More lines, in order of falling EC50 [1], values ahead:

EC50 [1] | IC50 [2] | Emax [3] | SMILES
564 nM | 2170 nM | 65.9% | CC[C@H](C)[C@H](NC(=O)CNC(=O)[C@H](CC(=O)O)NC(=O)[C@H](CO)NC(=O)[C@@H](N)Cc1cnc[nH]1)C(=O)N1Cc2ccccc2CC1C(=O)N[C@H](C(=O)N[C@@H](CC(=O)O)C(=O)N[C@@H](CO)C(=O)N[C@@H](Cc1ccc(O)cc1)C(=O)N[C@@H](CO)C(=O)N[C@@H](CCCNC(=N)N)C(=O)N[C@@H](Cc1ccc(O)cc1)C(=O)N[C@@H](CCCNC(=N)N)C(=O)N[C@@H](CCCCN)C(=O)N[C@@H](CCC(N)=O)C(=O)N[C@@H](CCSC)C(=O)N[C@@H](C)C(=O)N[C@H](C(=O)N[C@@H](CCCCN)C(=O)N[C@@H](CCCCN)C(=O)N[C@@H](Cc1ccc(O)cc1)C(=O)N[C@@H](CC(C)C)C(=O)N[C@@H](C)C(=O)N[C@@H](C)C(=O)N[C@H](C(=O)N[C@@H](CC(C)C)C(N)=O)C(C)C)C(C)C)[C@@H](C)O (some centres undefined)
110 nM | 9.1 nM | 87.7% | CC[C@H](C)[C@H](NC(=O)CNC(=O)[C@H](CC(=O)O)NC(=O)[C@H](CO)N(C)C(=O)[C@@H](N)Cc1cnc[nH]1)C(=O)N[C@@H](Cc1ccccc1)C(=O)N[C@H](C(=O)N[C@@H](CC(=O)O)C(=O)N[C@@H](CO)C(=O)N[C@@H](Cc1ccc(O)cc1)C(=O)N[C@@H](CO)C(=O)N[C@@H](CCCNC(=N)N)C(=O)N[C@@H](Cc1ccc(O)cc1)C(=O)N[C@@H](CCCNC(=N)N)C(=O)N[C@@H](CCCCN)C(=O)N[C@@H](CCC(N)=O)C(=O)N[C@@H](CCSC)C(=O)N[C@@H](C)C(=O)N[C@H](C(=O)N[C@@H](CCCCN)C(=O)N[C@@H](CCCCN)C(=O)N[C@@H](Cc1ccc(O)cc1)C(=O)N[C@@H](CC(C)C)C(=O)N[C@@H](C)C(=O)N[C@@H](C)C(=O)N[C@H](C(=O)N[C@@H](CC(C)C)C(=O)NCC(=O)N[C@@H](CCCCN)C(=O)N[C@@H](CCCNC(=N)N)C(=O)N[C@@H](Cc1ccc(O)cc1)C(=O)N[C@@H](CCCCN)C(=O)N[C@@H](CCC(N)=O)C(=O)N[C@@H](CCCNC(=N)N)C(=O)N[C@H](C(=O)N[C@@H](CCCCN)C(=O)N[C@@H](CC(N)=O)C(=O)N[C@@H](CCCCN)C(N)=O)C(C)C)C(C)C)C(C)C)[C@@H](C)O
20.8 nM | 9.1 nM | 105% | CC[C@H](C)[C@H](NC(=O)[C@H](C)NC(=O)[C@H](CC(=O)O)NC(=O)[C@H](CO)NC(=O)[C@@H](N)Cc1cnc[nH]1)C(=O)N[C@@H](Cc1ccccc1)C(=O)N[C@H](C(=O)N[C@@H](CC(=O)O)C(=O)N[C@@H](CO)C(=O)N[C@@H](Cc1ccc(O)cc1)C(=O)N[C@@H](CO)C(=O)N[C@@H](CCCNC(=N)N)C(=O)N[C@@H](Cc1ccc(O)cc1)C(=O)N[C@@H](CCCNC(=N)N)C(=O)N[C@@H](CCCCN)C(=O)N[C@@H](CCC(N)=O)C(=O)N[C@@H](CCSC)C(=O)N[C@@H](C)C(=O)N[C@H](C(=O)N[C@@H](CCCCN)C(=O)N[C@@H](CCCCN)C(=O)N[C@@H](Cc1ccc(O)cc1)C(=O)N[C@@H](CC(C)C)C(=O)N[C@@H](C)C(=O)N[C@@H](C)C(=O)N[C@H](C(=O)N[C@@H](CC(C)C)C(N)=O)C(C)C)C(C)C)[C@@H](C)O
